Tests used:
Hepatitis C virus [1] = experiment: Antiviral activity against HCV 1b infected in human Huh-7 cells after 48hrs by luciferase assay; format: functional, organism-based, Hepacivirus hominis; conditions: genotype 1b, Huh-7, 48 h
Summary of the method: (§1)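 Subgenomic (NS3-NS5B) luciferase replicon cells for genotype 1a or 1b. The 1b ET line is stably transfected with a firefly luciferase-ubiquitin-neo replicon carrying cell culture adaptive mutations. Cells are seeded at 5 × 10³/well onto compounds in 1% DMSO final. Luciferase is read after 48 h. EC50 comes from an 11-point, 3-fold dilution curve, as % inhibition versus no-compound control, with a four-parameter logistic fit.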

Hepatitis C virus [2] = experiment: Antiviral activity against HCV 1a infected in human Huh-7 cells after 48hrs by luciferase assay; format: functional, organism-based, Hepacivirus hominis; conditions: subtype 1a, Huh-7, 48 h; summary of the method: as §1
[3] = Inhibition of HCV 1a NS3/4A protease by FRET assay; parameters: species or system Hepatitis C virus subtype 1a
Summary of the method: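 FRET assay with the genotype 1a NS3/4A protease domain and a fluorogenic peptide substrate. Buffer is 50 mM HEPES, 20% sucrose, 5 mM DTT and 0.05% NP-40. Initial rates are read at ex 490/em 520 nm. IC50 values are means of duplicate or triplicate experiments.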

Rattus norvegicus [4] = organism: Rattus norvegicus; experiment: Metabolic absorption in rat; format: ADME, organism-based; conditions: in vivo
Summary of the method: (§2)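 Rat pharmacokinetics with blood drawn from both the jugular and portal veins after oral dosing, with IV dosing as reference. Absorption is calculated from portal vein drug levels. Oral bioavailability is calculated from jugular vein levels, each compared with levels after IV administration.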

[5] = (§3) Oral bioavailability in rat; format: ADME, organism-based; conditions: in vivo; summary of the method: as §2
Rattus norvegicus [6] = experiment: as §3; format: ADME, organism-based; conditions: in vivo, BLD = below limit of detection; summary of the method: as §2

Row | Compound | EC50 (Hepatitis C virus [1]) [nM] | EC50 (Hepatitis C virus [2]) [nM] | IC50 [3] [nM] | Activity (Rattus norvegicus [4]) [%] | bioavailability [5] [%] | Activity (Rattus norvegicus [4]; BLD = below limit of detection) | F (Rattus norvegicus [6])
1 | COc1ccc2c(O[C@@H]3CC4C(=O)N[C@]5(C(=O)NS(=O)(=O)C6CC6)C[C@H]5/C=C\CCCCC[C@H](NC(=O)Nc5ccc6c(c5)B(O)OC6)C(=O)N4C3)cc(-c3nc(C(C)C)cs3)nc2c1C (some centres undefined) | 1.2 | 12.5 | 5.6 | – | – | – | –
2 | COc1ccc2c(O[C@@H]3C[C@H]4C(=O)N[C@]5(C(=O)NS(=O)(=O)C6CC6)C[C@H]5/C=C\CCCCN(C)C(=O)[C@@H]4C3)cc(-c3nc(C(C)C)cs3)nc2c1C [SIMEPREVIR] | 1.4 | 2.3 | 10 | – | – | – | –
3 | O=C(NCc1ccc2c(c1)B(O)OC2)N[C@H]1CCCCC/C=C\[C@@H]2C[C@@]2(C(=O)NS(=O)(=O)C2CC2)NC(=O)C2C[C@@H](OC(=O)N3Cc4cccc(F)c4C3)CN2C1=O (some centres undefined) | 0.9 | 160 | 0.4 | 0.6 | 0.7 | – | –
4 | COc1cnc(O[C@@H]2CC3C(=O)N[C@]4(C(=O)NS(=O)(=O)C5CC5)C[C@H]4/C=C\CCCCC[C@H](NC(=O)NCc4ccc5c(c4)B(O)OC5)C(=O)N3C2)c2cc(Cl)ccc12 (some centres undefined) | 3.9 | 50.1 | 0.4 | – | – | – | –
5 | COc1cnc(O[C@@H]2CC3C(=O)N[C@]4(C(=O)NS(=O)(=O)C5CC5)C[C@H]4/C=C\CCCCC[C@H](NC(=O)Nc4ccc5c(c4)B(O)OC5)C(=O)N3C2)c2cc(Cl)ccc12 (some centres undefined) | 3.9 | 60.3 | 0.6 | – | – | – | –
6 | O=C(Nc1cc2c(cc1F)COB2O)N[C@H]1CCCCC/C=C\[C@@H]2C[C@@]2(C(=O)NS(=O)(=O)C2CC2)NC(=O)C2C[C@@H](OC(=O)N3Cc4cccc(F)c4C3)CN2C1=O (some centres undefined) | 1.5 | 35 | < 0.2 | – | – | – | –
7 | O=C(N[C@H]1CCCCC/C=C\[C@@H]2C[C@@]2(C(=O)NS(=O)(=O)C2CC2)NC(=O)C2C[C@@H](OC(=O)N3Cc4cccc(F)c4C3)CN2C1=O)Oc1ccc2c(c1)COB2O (some centres undefined) | 172 | 3550 | 2.4 | – | – | – | –
8 | CC1OB(O)c2cc(NC(=O)N[C@H]3CCCCC/C=C\[C@@H]4C[C@@]4(C(=O)NS(=O)(=O)C4CC4)NC(=O)C4C[C@@H](OC(=O)N5Cc6cccc(F)c6C5)CN4C3=O)c(F)cc21 (some centres undefined) | 1.2 | 20 | 0.4 | – | – | – | –
9 | O=C(Nc1ccc2c(c1)B(O)OC2)N[C@H]1CCCCC/C=C\[C@@H]2C[C@@]2(C(=O)NS(=O)(=O)C2CC2)NC(=O)C2C[C@@H](OC(=O)N3Cc4cccc(F)c4C3)CN2C1=O (some centres undefined) | 3.7 | 159 | 0.4 | 0.9 | 0.5 | – | –
10 | CC(C)(C)OC(=O)N[C@H]1CCCCC/C=C\[C@@H]2C[C@@]2(C(=O)NS(=O)(=O)C2CC2)NC(=O)[C@@H]2C[C@@H](OC(=O)N3Cc4cccc(F)c4C3)CN2C1=O [DANOPREVIR] | 1.1 | 1 | 0.4 | 17.4 | 20 | – | –
11 | COc1ccc2c(O[C@@H]3CC4C(=O)N[C@]5(C(=O)NS(=O)(=O)C6CC6)C[C@H]5/C=C\CCCCC[C@H](NC(=O)NCc5ccc6c(c5)B(O)OC6)C(=O)N4C3)cc(-c3nc(C(C)C)cs3)nc2c1C (some centres undefined) | 0.5 | 4.2 | 4.1 | – | – | BLD | BLD
12 | O=C(N[C@H]1CCCCC/C=C\[C@@H]2C[C@@]2(C(=O)NS(=O)(=O)C2CC2)NC(=O)C2C[C@@H](OC(=O)N3Cc4cccc(F)c4C3)CN2C1=O)Oc1ccc2c(c1)B(O)OC2 (some centres undefined) | 15 | 661 | 1.6 | – | – | – | –

— ChEMBL document CHEMBL1287776, “Synthesis and biological evaluations of P4-benzoxaborole-substituted macrocyclic inhibitors of HCV NS3 protease” (Bioorg Med Chem Lett, 2010)
